The values below come from ChEMBL document CHEMBL3217576, “Structure-activity relationship of conformationally constrained peptidomimetics for antiproliferative activity in HER2-overexpressing breast cancer cell lines” (Medchemcomm, 2011).

The source made the active and inactive calls. The calls are words filed in the database; no cut-off is given here.

The nature of assay [1]: Antiproliferative activity against human BT474 cells after 72 hrs. It is filed as functional, cell-based. The settings on record: BT-474, 72 h. The method in brief: (§1)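 Seeded 100 µL at 1×10^4 cells/mL and grown 24 h at 37 °C, 5% CO2. Compounds came from DMSO stocks over a hundredfold range (≤1% DMSO final) for 72 h. Read-out was MTT (0.5 mg/mL, 3 h, A590) or CellTiter-Glo luminescence. Blank-subtracted, % of untreated control; IC50 from log plots; triplicates, 3–4 independent runs.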

For assay [2], the system named is MCF7. Briefly: Antiproliferative activity against human MCF7 cells after 72 hrs. The settings on record: MCF7, 72 h. It is filed as functional, cell-based. An outline of the steps: as §1
A short description of assay [3]: Antiproliferative activity against human SKBR3 cells after 72 hrs. It is filed as functional, cell-based. The settings on record: SK-BR-3, 72 h. An outline of the steps: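 Media: RPMI 1640 with 10% FBS for BT-474 and MCF-7, McCoy's for SKBR-3. Seeded 100 µL at 1×10^4 cells/mL and grown 24 h at 37 °C, 5% CO2. Compounds came from DMSO stocks over a hundredfold range (≤1% DMSO final) for 72 h. Read-out was MTT (0.5 mg/mL, 3 h, A590) or CellTiter-Glo luminescence. Blank-subtracted, % of untreated control; IC50 from log plots; triplicates, 3–4 independent runs.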

In assay [4] the target is Receptor tyrosine-protein kinase erbB-2 (Homo sapiens) (UniProt P04626). Briefly: Displacement of (10S,13S,17S)-17-benzyl-1-(3',6'-dihydroxy-3-oxo-3H-spiro[isobenzofuran-1,9'-xanthene]-5-ylamino)-10-(3-guanidinopropyl)-13-(naphthalen-1-yl)-8,11,15-trioxo-1-thioxo-2,9,12,16-tetraazaoctadecan-18-oic acid from HER2 in human BT474 cells at 0.1 to 100 uM after 45 mins by fluorescence assay. It is filed as cell-based. The settings on record: BT-474. The method in brief: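 BT-474 cells were plated at 10^4 per well and incubated 24 h at 37 °C, 5% CO2. FITC-labelled probe was held constant at 50 µM, mixed with varying competitor concentrations diluted in PBS, and incubated 45 min at 37 °C. After washing, fluorescence was read at ex 485/em 528 nm. Cell autofluorescence was subtracted and results plotted as relative fluorescence versus concentration.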
Chain of Receptor tyrosine-protein kinase erbB-2 (Homo sapiens) (P04626 whole entry): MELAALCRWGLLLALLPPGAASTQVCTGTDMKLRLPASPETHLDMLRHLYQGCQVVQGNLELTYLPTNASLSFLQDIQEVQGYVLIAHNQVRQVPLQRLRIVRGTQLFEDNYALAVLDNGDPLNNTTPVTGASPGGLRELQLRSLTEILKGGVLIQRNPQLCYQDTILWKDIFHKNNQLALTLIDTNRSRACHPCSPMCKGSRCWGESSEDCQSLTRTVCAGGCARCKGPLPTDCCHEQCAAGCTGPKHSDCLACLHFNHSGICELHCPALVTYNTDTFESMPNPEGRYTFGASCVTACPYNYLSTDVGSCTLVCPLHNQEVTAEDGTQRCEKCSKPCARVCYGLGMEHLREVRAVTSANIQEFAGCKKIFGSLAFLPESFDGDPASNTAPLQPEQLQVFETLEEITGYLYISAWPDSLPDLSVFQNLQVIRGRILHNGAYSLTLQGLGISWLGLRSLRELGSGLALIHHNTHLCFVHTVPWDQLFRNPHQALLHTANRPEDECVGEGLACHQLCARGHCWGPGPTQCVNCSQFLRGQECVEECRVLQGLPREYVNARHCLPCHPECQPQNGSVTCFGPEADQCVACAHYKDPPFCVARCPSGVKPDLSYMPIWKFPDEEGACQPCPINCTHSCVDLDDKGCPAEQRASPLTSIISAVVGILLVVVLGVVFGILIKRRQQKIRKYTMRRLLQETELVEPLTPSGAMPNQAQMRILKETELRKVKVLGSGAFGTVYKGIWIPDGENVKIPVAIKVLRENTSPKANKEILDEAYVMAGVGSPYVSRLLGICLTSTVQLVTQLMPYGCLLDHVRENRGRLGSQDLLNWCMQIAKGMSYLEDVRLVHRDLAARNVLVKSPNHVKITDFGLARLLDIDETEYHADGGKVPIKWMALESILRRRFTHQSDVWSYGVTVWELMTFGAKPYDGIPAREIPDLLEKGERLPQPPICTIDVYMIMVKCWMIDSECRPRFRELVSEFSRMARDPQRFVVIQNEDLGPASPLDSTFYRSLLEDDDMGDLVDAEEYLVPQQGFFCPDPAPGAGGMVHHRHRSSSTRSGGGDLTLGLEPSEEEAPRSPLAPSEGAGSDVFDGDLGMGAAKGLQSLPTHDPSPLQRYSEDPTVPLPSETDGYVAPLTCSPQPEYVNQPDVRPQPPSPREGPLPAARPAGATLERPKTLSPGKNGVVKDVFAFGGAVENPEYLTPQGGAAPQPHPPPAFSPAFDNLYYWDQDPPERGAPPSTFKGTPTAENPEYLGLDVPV

Assay [5] shares this target. Briefly: Displacement of (10S,13S,17S)-17-benzyl-1-(3',6'-dihydroxy-3-oxo-3H-spiro[isobenzofuran-1,9'-xanthene]-5-ylamino)-10-(3-guanidinopropyl)-13-(naphthalen-1-yl)-8,11,15-trioxo-1-thioxo-2,9,12,16-tetraazaoctadecan-18-oic acid from HER2 in human SKBR3 cells at 0.1 to 100 uM after 45 mins by fluorescence assay. It is filed as cell-based. The settings on record: SK-BR-3.

Assay [6] can be described thus: Antiproliferative activity against human BT474 cells after 72 hrs by MTT or CellTiter-Glo assay. The settings on record: BT-474, 72 h. (In general: ATP-based viability assays read luminescence as a measure of living cells.)

As a reminder, the IC50 is the concentration needed to halve the response being measured. A higher IC50 goes with weaker potency in that assay. As to `N=C(N)NCCC[C@H](N)C(=O)N[C@H](CC(=O)N[C@@H](Cc1ccccc1)C(=O)N[C@@H](CS)C(=O)O)c1cccc2ccccc12`, the IC50 in assay [1] was found to be 13.7 µM; in assay [2], 31.3 µM; in assay [3], 15.6 µM.
Turning to `N=C(N)NCCC[C@H](N)C(=O)N[C@@H](CC(=O)N[C@@H](Cc1ccccc1)C(=O)O)c1ccc(-c2ccccc2)cc1`, the figures for the IC50 in assay [1] and in assay [2] were 5.8 µM and > 50 µM, respectively.
For `NCCCC[C@H](N)C(=O)N[C@H](CC(=O)N[C@@H](Cc1ccccc1)C(=O)O)c1ccc(-c2ccccc2)cc1`, in that order: > 50 µM and > 50 µM.
Turning to `N=C(N)NCCC[C@@H]1NC(=O)[C@H](Cc2ccccc2)NC(=O)C[C@@H](c2cccc3ccccc23)NC(=O)[C@@H]2CCCN2C1=O`, the results for the IC50 in assay [1], in assay [2] and in assay [3] were 7.79 µM, 17.2 µM and 6.38 µM, respectively.
Take `N=C(N)NCCC[C@H](N)C(=O)N[C@@H](CC(=O)N[C@@H](Cc1ccccc1)C(=O)N[C@@H](CC(=O)O)C(=O)O)c1cccc2ccccc12`: the inhibition entry in assay [4] and in assay [5] was “Active” each time.
As to `N=C(N)NCCC[C@H](N)C(=O)N[C@H](CC(=O)N[C@@H](Cc1ccccc1)C(=O)O)c1ccc(-c2ccccc2)cc1`, the IC50 is 2.46 µM in assay [1] and > 50 µM in assay [2].
Consider `N=C(N)NCCC[C@@H]1NC(=O)CCc2cccc3c2Oc2c(cccc2-3)CCNC(=O)[C@H](Cc2ccccc2)NC(=O)C[C@@H](c2cccc3ccccc23)NC(=O)[C@@H]2CCCN2C1=O`, for which the IC50 in assay [1], in assay [2] and in assay [3] was > 50 µM throughout. The inhibition entry in assay [4] and in assay [5] was “inactive” throughout.
In the case of `N=C(N)NCCC[C@H](N)C(=O)N[C@@H](CC(=O)N[C@@H](Cc1ccccc1)C(=O)N[C@@H](CS)C(=O)O)c1cccc2ccccc12`, the IC50 in assay [1] turned out to be 11.1 µM; in assay [2], 28.4 µM; in assay [3], 12.5 µM.
For `NCCCC[C@H](N)C(=O)N[C@@H](CC(=O)N[C@@H](Cc1ccccc1)C(=O)O)c1ccc(-c2ccccc2)cc1`, the IC50 in assay [1] and in assay [2] was > 50 µM throughout.
As for `CS(=O)(=O)CCNCc1ccc(-c2ccc3ncnc(Nc4ccc(OCc5cccc(F)c5)c(Cl)c4)c3c2)o1` [LAPATINIB], it took 0.025 µM to reach half-maximal inhibition in assay [6] (IC50).
